Source: PubChem BioAssay AID652163 (Broad Institute, 2013)
Among all 360,000 compounds or so, about 500 (0.14%) were called active.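 Rule for the calls: active = mean inhibition of at least 70% across replicates, with every replicate also reaching that level; inconclusive = mean inhibition reaches 70% but some replicates fall short; inactive = mean inhibition below 70%.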 Only a selection was taken, and actives are over-represented in it overall.

molecular target: Protein S100-A4 (Homo sapiens) (UniProt P26447); experiment: human S100A4 protein-peptide interaction blockers – biochemical, fluorescence polarization, TAMRA-MyoIIA peptide, primary screen (AID 652163); settings: at 10.7 µM, active compounds read high
Outline: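 assay system = human S100A4 monomer with TAMRA-labelled myosin IIA peptide | also added = labelled myosin peptide probe, 5 nM | incubation = 5 min between mix addition and reading | control set = DMSO and TFP controls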

Protein S100-A4 (Homo sapiens), sequence (P26447 whole entry, looked up): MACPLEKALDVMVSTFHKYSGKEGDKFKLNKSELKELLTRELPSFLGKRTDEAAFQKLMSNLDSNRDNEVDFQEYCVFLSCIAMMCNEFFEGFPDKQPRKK

inhibition, inactive:
CCCNC(=O)N[C@@H]1C=C[C@H](CC(=O)NC2CCC2)O[C@H]1CO 10%
C=CCN1C(=O)[C@]2(O[C@H](CCn3cc(CCO)nn3)[C@@H]([Si](C)(C)c3ccc(OC)cc3)[C@@H]2C)c2cc(N3CCOC3=O)ccc21 10.3%
COc1cccc(NC(=O)c2ccc3c(SCC(=O)O)c4c(nc3c2)CCCC4)c1 6.49%
COc1ccc(C(=O)Nc2ccc3c(c2)OC[C@H](C)N(C(C)=O)C[C@@H](C)[C@@H](OC)CN(C)C3=O)cc1 -16%
C[C@@H]1CN([C@H](C)CO)C(=O)c2cc(NC(=O)c3ccncc3)ccc2O[C@H]1CN(C)Cc1ccc(Oc2ccccc2)cc1 1.42%
O=C(Nc1nccs1)[C@@H]1[C@@H](CO)[C@@H]2Cn3c(ccc(-c4cccnc4)c3=O)[C@@H]2N1CC1CC1 5.29%
CO[C@@H]1CN(C)C(=O)c2cc(NC(=O)C3CC3)ccc2OC[C@H](C)N(C(=O)CN(C)C)C[C@H]1C -3.57%
O=C(NC1CCCCC1)[C@@H]1[C@@H](CO)[C@@H]2Cn3c(cccc3=O)[C@@H]2N1C(=O)CC1CC1 1.5%
CN(C)C(=O)c1ccc(-c2ccc([C@@H]3[C@H](C#N)N(C(=O)C4CC4)[C@H]3CO)cc2)cc1 -6.47%
CCCNC(=O)Nc1ccc2c(c1)OC[C@H](C)N(C(=O)C1CCC1)C[C@H](C)[C@@H](OC)CN(C)C2=O -7.21%
Cc1noc(C)c1S(=O)(=O)Nc1ccc2c(c1)C(=O)N([C@H](C)CO)C[C@H](C)[C@@H](CN(C)C(=O)CCC(F)(F)F)OCCCC[C@H](C)O2 -11.4%
Cc1noc(C)c1S(=O)(=O)N(C)C[C@@H]1OCCCC[C@H](C)Oc2ccc(NC(=O)NC3CCCCC3)cc2C(=O)N([C@@H](C)CO)C[C@H]1C -8.81%
CCCN1C[C@@H](C)[C@@H](OC)CN(C)C(=O)c2cc(NC(=O)CC(F)(F)F)ccc2OC[C@H]1C -32.9%
COc1ccc2c3c([nH]c2c1)[C@H](CO)N(C(=O)Nc1cccc(F)c1)CC31CCN(S(=O)(=O)c2ccccc2)CC1 -4.14%
C[C@H]1CN([C@@H](C)CO)C(=O)c2cccc(NC(=O)Nc3ccccc3)c2O[C@H]1CN(C)Cc1ccc(Oc2ccccc2)cc1 -8.88%
CC(C)NC(=O)N(C)C[C@H]1Oc2ccc(NS(C)(=O)=O)cc2CC(=O)N([C@@H](C)CO)C[C@@H]1C 6.04%
CN1C(=O)c2cc(NC(=O)C3CCOCC3)ccc2OC[C@@H]2O[C@H](CC(=O)NCc3ccccc3F)CC[C@H]21 4.38%
C[C@@H]1CCCCO[C@H](CN(C)Cc2ccccc2)[C@H](C)CN([C@H](C)CO)C(=O)c2cc(NS(=O)(=O)c3ccc(Cl)cc3)ccc2O1 -1.24%
Cc1cccc(CN(C)C[C@H]2OCc3cn(nn3)CCCC(=O)N([C@@H](C)CO)C[C@H]2C)c1 -6.24%
C=C[C@H](OC)[C@@H](O)c1ccc(OC)c(O)c1 -5.17%
CC(C)NC(=O)N(C)C[C@H]1Oc2ncc(-c3ccc(C(=O)N(C)C)cc3)cc2C(=O)N([C@H](C)CO)C[C@H]1C -3.24%
CCCN(C)C[C@@H]1Oc2cc(C#Cc3ccc(F)cc3)ccc2S(=O)(=O)N([C@H](C)CO)C[C@H]1C -10.2%
CS(=O)(=O)Nc1ccc2c(c1)[C@H]1C[C@H](CC(=O)NC3CCCC3)O[C@@H](CO)[C@H]1O2 5.62%
C[C@H]1CN([C@@H](C)CO)C(=O)CCCn2cc(nn2)CO[C@H]1CN(C)S(=O)(=O)c1ccc2ccccc2c1 1.04%
CO[C@H]1CN(C)C(=O)c2cc(NS(=O)(=O)c3ccc(C)cc3)ccc2OC[C@H](C)NC[C@H]1C 7.5%
CC(C)NC(=O)N(C)C[C@@H]1Oc2cc(C#C[C@H](C)O)ccc2S(=O)(=O)N([C@@H](C)CO)C[C@H]1C -1.62%
C[C@@H]1CN([C@H](C)CO)C(=O)c2cc(-c3ccncc3)cnc2O[C@@H]1CN(C)C(=O)Cc1cccnc1 11.8%
O=C(C[C@@H]1C[C@H]2c3cc(NS(=O)(=O)c4ccc(F)cc4)ccc3O[C@H]2[C@@H](CO)O1)NCc1ccccc1F -3.71%
Cc1ccc(S(=O)(=O)N[C@@H]2CC[C@@H](CCn3cc(C4CC4)nn3)O[C@@H]2CO)cc1 1.11%
COc1ccc(S(=O)(=O)N(C)C[C@H]2Oc3ccc(NC(=O)Nc4c(C)noc4C)cc3C(=O)N([C@@H](C)CO)C[C@@H]2C)cc1 -9.31%
CO[C@H]1CN(C)C(=O)c2cc(NC(=O)Nc3ccccc3F)ccc2OC[C@@H](C)N(CCC(F)(F)F)C[C@@H]1C -11.4%
Cc1noc(C)c1NC(=O)N(C)C[C@@H]1OCCCC[C@H](C)Oc2ccc(NC(=O)CCC(F)(F)F)cc2C(=O)N([C@@H](C)CO)C[C@@H]1C 5.68%
O=C(C[C@@H]1CC[C@@H](NC(=O)Nc2ccc(F)cc2)[C@@H](CO)O1)NCCN1CCCC1 -3.14%
C[C@@H]1CN([C@@H](C)CO)C(=O)c2cccc(NC(=O)Nc3ccccc3)c2O[C@H]1CN(C)Cc1ccccc1 -2.48%
CO[C@@H]1CN(C)C(=O)c2cc(NC(=O)Nc3ccc4c(c3)OCO4)ccc2OC[C@@H](C)NC[C@@H]1C -4.97%
O=C(C[C@@H]1C=C[C@@H](NS(=O)(=O)c2ccccc2)[C@H](CO)O1)N1CCN(c2ccccc2)CC1 8.62%
C[C@H]1CN([C@@H](C)CO)C(=O)c2cccc(NC(=O)c3ccncc3)c2O[C@@H]1CN(C)C 1.35%
O=C(C[C@H]1C=C[C@H](NC(=O)CN2CCOCC2)[C@@H](CO)O1)NCc1cccc(F)c1 2.82%
COc1ccc(S(=O)(=O)Nc2ccc3c(c2)C(=O)N([C@@H](C)CO)C[C@H](C)[C@H](CN(C)Cc2ccc4c(c2)OCO4)OCCCC[C@H](C)O3)cc1 -9.48%
CC(C)[C@@H]1COCn2nncc2CCCC(=O)N1 -3.23%
O=C(C[C@@H]1CC[C@H]2[C@@H](COC[C@H](O)CN2S(=O)(=O)c2ccc(F)cc2)O1)N[C@H]1CCN(Cc2ccccc2)C1 2.74%
CO[C@H]1CC[C@H]2CCN(C)C(=O)C[C@@H](c3ccccc3)CN(C)C(=O)c3cccc(C#N)c3OC[C@@H]1O2 0.912%
Cc1ccc(S(=O)(=O)N(C)C[C@H]2Oc3ccc(NC(=O)Cc4cn(C)c5ccccc45)cc3CC(=O)N([C@@H](C)CO)C[C@H]2C)cc1 12.9%
COc1ccc(CN(C)C[C@H]2Oc3ccc(NS(=O)(=O)c4ccc(C)cc4)cc3C(=O)N([C@@H](C)CO)C[C@H]2C)cc1 -4.3%
C[C@@H]1CN([C@@H](C)CO)C(=O)c2cc(NC(=O)c3ccncc3)ccc2O[C@H]1CN(C)Cc1ccc(C(=O)O)cc1 3.13%
C[C@@H]1CN([C@H](C)CO)C(=O)c2cc(NS(=O)(=O)c3cccs3)ccc2O[C@@H](C)CCCCO[C@H]1CN(C)Cc1ccc(C(F)(F)F)cc1 15.3%
N[C@@H]1CC[C@H](CCn2cc(C3CC3)nn2)O[C@@H]1CO 5.57%
C[C@H](CO)N1C[C@H](C)[C@@H](CN(C)C(=O)Nc2ccccc2)Oc2ncc(C3=CCCC3)cc2C1=O 2.15%
COc1ccc2c3c([nH]c2c1)[C@@H](CO)N(C(=O)c1cccc(F)c1)CC31CN(C(C)=O)C1 -5.37%
CO[C@@H]1CN(C)C(=O)c2cc(NC(=O)c3cc(C)on3)ccc2OC[C@@H](C)N(C(C)=O)C[C@@H]1C -1.83%
O=C(C[C@@H]1C=C[C@H](NC(=O)CN2CCOCC2)[C@@H](CO)O1)NCc1cccc(F)c1 12.6%
CCC(=O)N1C[C@H](C)[C@H](OC)CN(C)C(=O)c2ccc(NC(=O)Nc3cccc(F)c3)cc2OC[C@@H]1C -17.6%
CC(C)NC(=O)N[C@@H]1CC[C@@H](CCNS(=O)(=O)Cc2ccccc2)O[C@@H]1CO -2.44%
CCCC(O)C#Cc1cnc2c(c1)C(=O)N([C@H](C)CO)C[C@H](C)[C@H](CN(C)S(=O)(=O)c1ccc(C#N)cc1)O2 (stereo not given in full) -4.33%
C[C@@H]1CN([C@@H](C)CO)C(=O)Cc2cc(NC(=O)Nc3cccc4ccccc34)ccc2O[C@H]1CN(C)CC1CCCCC1 8.63%
COC(=O)c1cc2c(c3c4ccccc4n(S(=O)(=O)c4cccc(C)c4)c13)C(=O)N(Cc1ccccc1)C2 -0.199%
CC=Cc1ccc2n(c1=O)C[C@H]1[C@H](CO)[C@@H](C(=O)NCCc3cn(C)cn3)[C@@H]2N1C(=O)CC (mixture of isomers) -3.21%
O=C(NCC1CC1)[C@H]1[C@H](CO)[C@H]2Cn3c(ccc(/C=C/c4ccccc4)c3=O)[C@@H]1N2C(=O)C1CCC1 5.09%

inhibition, active:
N#C[C@@H]1[C@H](c2ccccc2C2=CCCCC2)[C@@H](CO)N1S(=O)(=O)c1cccc(F)c1 124%
CN1CCN(C(=O)C[C@@H]2C=C[C@@H](NS(=O)(=O)c3cccc(F)c3)[C@@H](CO)O2)CC1 103%
CO[C@H]1CN(C)C(=O)c2cc(NC(=O)C3CC3)ccc2OC[C@H](C)N(C(=O)CN(C)C)C[C@H]1C 99.6%
CO[C@H]1CN(C)C(=O)c2cc(NC(=O)Nc3ccc4c(c3)OCO4)ccc2OC[C@@H](C)NC[C@@H]1C 127%
